CCR6 antagonist = CCR6 receptor antagonists, primary screen, cell-based, CHO-K1, luminescence, beta-arrestin, uHTS; C-C chemokine receptor type 6 (Homo sapiens), P51684; CHO-K1 CCR6 PathHunter beta-arrestin, CCL20-stimulated; inhibition, % at 20 µM; actives 0.49% (n = 340,000); AID 493098, 2011;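 active = compounds whose inhibition of the agonist-driven luminescence signal at 20 µM reaches about 50%, limit read from the data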;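 note: cells stimulated with CCL20 at 14 nM final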
APJ agonist = agonists of human apelin receptor APJ, primary screen, CHO-K1 cells, PathHunter beta-arrestin, luminescence; P35414; AID 2520, 2010; 0% DMSO wells, 100% apelin; activation, % at 20 µM; actives 0.11% (n = 330,000);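 active = activation more than six SD over the plate average, tested at 20 µM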
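Test system: CHO-K1 APJ beta-arrestin complementation cell line | Compound: Single test compound dose, 20 µM final, 1% DMSO | Incubation: Compound 90 min 25 °C, reagent 1 h | Measured by: beta-gal luminescence | Read-out basis: APJ–arrestin association signal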
APJ antagonist = antagonists of human apelin receptor APJ, primary screen, CHO-K1 cells, beta-arrestin complementation, luminescence; inhibition, % at 20 µM; actives 0.32% (n = 330,000); AID 2521, 2010;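 active = inhibition above about 40% at 20 µM, limit read from the data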;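 note: cells challenged with 10 nM apelin-13 agonist together with compound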
CXCR6 inh = CXCR6 receptor inhibitors, primary screen, cell-based, beta-arrestin, luminescence, CHO-K1 PathHunter, 1536-well | C-X-C chemokine receptor type 6 (Homo sapiens), O00574 | AID 602244, 2012 | actives 0.36% (n = 360,000) | inhibition, % at 20 µM; in the data active = inhibition above about 34%, passing the limit was not always enough;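 note: antagonist mode with CXCL16 agonist at 10 nM final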
EBI2 antag = EBI2 receptor antagonists, beta-arrestin recruitment, primary screen, cell-based, luminescence, 7a,25-OHC stimulation, uHTS | G-protein coupled receptor 183 (Homo sapiens), P32249 | 7a,25-OHC stimulated | inhibition, % at 5 µM | actives 0.81% (n = 360,000); in the data active = inhibition above about 38%;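 note: enzyme fragment complementation signal reports receptor beta-arrestin coupling in cells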
Target sequence (P32249 whole entry, looked up, the tested form may be a part): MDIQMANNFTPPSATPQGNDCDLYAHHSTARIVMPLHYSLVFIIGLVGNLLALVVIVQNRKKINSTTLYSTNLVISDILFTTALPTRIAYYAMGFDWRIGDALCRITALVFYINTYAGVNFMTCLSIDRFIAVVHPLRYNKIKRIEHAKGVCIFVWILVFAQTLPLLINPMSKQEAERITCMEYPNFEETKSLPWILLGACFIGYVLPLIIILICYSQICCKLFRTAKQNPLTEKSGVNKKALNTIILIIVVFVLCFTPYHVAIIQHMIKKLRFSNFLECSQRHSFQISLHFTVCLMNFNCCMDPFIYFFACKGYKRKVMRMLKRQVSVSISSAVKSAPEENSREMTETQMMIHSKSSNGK
EBI2 antag conf = EBI2 antagonist hit retest, beta-arrestin, confirmation, cell-based, single concentration, luminescence, 7a,25-OHC stimulation | AID 651997, 2013 | shares compounds with EBI2 antag | 7a,25-OHC antagonism | inhibition, % at 5 µM | actives 29% (n = 2,400);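 active = inhibition of at least 50%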
EBI2 agonist = EBI2 agonist activity of antagonist hits, confirmation, counter-screen for EBI2 antagonist project, cell-based, single concentration, agonist mode, luminescence; activation, % at 5 µM; 2,400 tested, under 10 active; AID 652000, 2013; EBI2-expressing cells, 60 min; 0% vehicle, 100% 7α,25-dihydroxycholesterol control; shares compounds with EBI2 antag;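 active = activation of at least 50%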
bGal counter = E. coli beta-galactosidase enzyme inhibition, confirmation, counter-screen for EBI2 antagonist project, biochemical, luminescence, single concentration | shares compounds with EBI2 antag | purified beta-galactosidase, luminescent Galacton Star, 15 min | inhibition, % at 5 µM | actives 1% (n = 2,400) | AID 652176, 2013;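 active = replicate-average signal at least 3 plate SD below neutral wells, shown as high inhibition, flagging enzyme-inhibiting false positives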;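 note: higher means stronger loss of beta-gal luminescence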
Numbers stand for hits; n = inactive; x = not tested or not shown. Only some compounds are listed: those with a hit (about 1.5% of all), similar ones and a draw of the others.

SMILES	CCR6 antagonist	APJ agonist	APJ antagonist	CXCR6 inh	EBI2 antag	EBI2 antag conf	EBI2 agonist	bGal counter
Cc1ccc(S(=O)(=O)N2CCN(C(=O)CSc3ccccn3)CC2)c(C)c1	n	n	n	n	n	x	x	x
COC(=O)/C=C1/SC(=Nc2ccc(C)cc2C)NC1=O	n	n	n	n	71.7	72.5	n	n
COc1ccc(OCC(=O)N2CCN(c3nnc(-c4ccccc4)c4ccccc34)CC2)cc1	n	n	n	n	91.7	79.8	n	n
CCOC(=O)[C@]12CCC=C1N(Cc1ccc(Cl)cc1Cl)C(=O)[C@H](CC(=O)NCCCN1CCCC1=O)C2	x	x	x	n	n	x	x	x
COCCNC(=O)c1cccc(S(=O)(=O)N2CC3(C)CC2CC(C)(C)C3)c1 (centres undefined)	n	n	n	n	n	x	x	x
COc1ccc(-n2cc(-c3ccccc3)[nH]c2=S)cc1	n	n	n	n	74	n	n	n
CN(Cc1ccccc1)CC1C2CCC(C2)C1O (centres undefined)	n	x	x	n	n	x	x	x
O=C(NCCc1ccccc1)c1cccs1	n	n	n	n	n	x	x	x
COc1ccc(CCNC(=O)COc2ccc(N(C)S(=O)(=O)c3ccc(Cl)cc3)cc2)cc1	n	x	x	n	63.0	n	n	n
COc1ccc([C@H]2CC(=O)C=C(c3cccc4c3sc3ccccc34)C2)cc1OC	n	n	n	n	59.2	n	n	n
CCOC(=O)N1CCN(C(=O)/C=C/c2ccc(OC)cc2)CC1	n	n	n	n	90	75	n	n
CNS(=O)(=O)c1cn(CC(=O)NCc2ccc(F)cc2)cc1S(=O)(=O)NC	n	n	n	n	n	x	x	x
CN1CCN(c2ccc(NC(=O)COc3ccccc3[N+](=O)[O-])cc2)CC1	n	n	n	n	n	x	x	x
COc1ccc(-n2c(Cc3cccn3C)nnc2SCC(=O)Nc2ccccc2OC)cc1	n	n	n	n	45	n	n	n
O=C(NNc1ccc([N+](=O)[O-])cc1)c1ccco1	n	n	n	n	n	x	x	x
CCOC(=O)c1ccc(S(=O)(=O)NNc2ccc(C(F)(F)F)cn2)cc1	n	n	n	n	n	x	x	x
O=C(CSc1ccc(Cl)cc1)N1CCN(c2ncc(C(F)(F)F)cc2Cl)CC1	n	n	n	n	84	70	n	n
C=CCNC(=O)/C(C#N)=C/c1ccc(OS(=O)(=O)c2ccc(C)cc2)c(OC)c1	n	x	x	n	52	76	n	n
CCCCC(C(=O)NC1CCCC1)N(C(=O)c1snc(C(N)=O)c1N)c1ccc(C)cc1 (centres undefined)	n	n	n	n	50	n	n	n
Cc1cccc(N2CCN(C(=O)c3ccncc3)CC2)c1C	n	n	n	n	n	x	x	x
CN(C)S(=O)(=O)c1ccc(C(=O)NCCSc2ccc(Br)cc2)cc1	n	n	n	n	65	n	n	n
COc1ccc(/C=C/C(=O)N2CCN(c3ccccn3)CC2)cc1	n	n	n	n	93	76	n	n
COc1cccc(C(=O)N2CCN(C(=O)COc3ccc4ccccc4c3)CC2)c1	n	n	n	n	95.3	78.0	n	n
COCCC(=O)N1CCC(Oc2ccc(C(=O)N(C)CCCC3CCCC3)cc2)CC1	n	n	n	n	n	x	x	x
COc1cc2ccccc2cc1C(=O)N1CC(C)CC(C)C1 (centres undefined)	n	n	n	n	n	x	x	x
Cc1ccc(C)c(S(=O)(=O)N2CCN(C(=O)CCNS(=O)(=O)c3ccccc3)CC2)c1	n	n	n	n	n	x	x	x
CCCCCCCCCCn1c2c(c(=N)c3c1CCC3)CCC2	n	n	n	n	n	x	x	x
